Experiment: Antiviral activity against rimantidine, amantidine-resistant Influenza A virus (A/California/07/09(H1N1)) pdm09 infected in MDCK cells assessed as inhibition of viral replication after 1 hrs by hemagglutination assay
Format: functional, Influenza A virus (A/California/07/2009(H1N1))
Settings: read-out: ED50 (the source's name)
Method in brief: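 MDCK cells were pre-incubated 1 h at 37°C with serial twofold compound dilutions in MEM containing 2 mM arginine, 2 mM glutamine and 2 microgram/mL trypsin, then infected and cultured 48 h at 36°C. Supernatant was mixed with 1% chicken erythrocytes for 1 h at room temperature to read hemagglutination titer. ED50 is the concentration that halves virus production versus untreated cells.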
For `CC(=O)C1=C(O)C=C2Oc3c(C(C)=O)c(OC(=O)c4ccccc4Br)c(C)c(OC(=O)c4ccccc4Br)c3[C@@]2(C)C1=O`, the EC50 was 7.8 µM. For `CC(=O)C1=C(O)C=C2Oc3c(C(=O)CSCc4ccc(C)cc4)c(O)c(C)c(O)c3[C@@]2(C)C1=O`, the EC50 was 2.1 µM. Compound `CC(=O)c1c(O)c(C)c(O)c2c1OC1=CC(=O)/C(=C(/C)NCCC(=O)O)C(=O)[C@@]12C` has an EC50 of 7.2 µM. `CC(=O)C1=C(O)C=C2Oc3c(C(=O)CSc4nc5ccccc5o4)c(O)c(C)c(O)c3[C@@]2(C)C1=O` showed an EC50 of 2 µM. Work on `COc1c(C)c(O)c(C(=O)/C=C/c2ccccc2)c2c1[C@]1(C)C(=Cc3c(c(C)nn3-c3ccccc3)CC13CO3)O2` (single isomer, unassigned; (+)) yielded an EC50 of 5.5 µM. `COc1c(C)c(O)c(C(=O)/C=C/c2ccc(Cl)cc2)c2c1[C@@]1(C)C(=Cc3c(c(C)nn3-c3ccccc3)[C@@H]1O)O2` showed an EC50 of 79.4 µM. `COc1ccc(-c2cc(-c3c(O)c(C)c(OC)c4c3OC3=Cc5c(c(C)nn5-c5ccccc5)[C@@H](O)[C@@]34C)n[nH]2)cc1` showed an EC50 of 102 µM. Work on `CC(=O)C1=C(O)C=C2Oc3c4c(c(C)c(O)c3[C@@]2(C)C1=O)O/C(=C\c1ccncc1)C4=O` yielded an EC50 of 7.7 µM. `CC(=O)c1c(O)c(C)c(O)c2c1OC1=CC(=O)/C(=C(/C)NCC(=O)O)C(=O)[C@@]12C` showed an EC50 of 11.2 µM. `CC(=O)C1=C(O)C[C@H]2Oc3c(C(C)=O)c(O)c(C)c(O)c3[C@@]2(C)C1=O` gave an EC50 of 8.1 µM. For `CC(=O)c1c(O)c(C)c(O)c2c1OC1=Cc3c(c(C)nn3-c3ccccc3)C(=O)[C@@]12C`, the EC50 was 69.5 µM. In the case of `COc1ccc(/C=C/C(=O)c2c(O)c(C)c(OC)c3c2OC2=Cc4c(c(C)nn4-c4ccccc4)[C@@H](O)[C@@]23C)cc1OC`, the EC50 is reported as 34.5 µM. `COc1c(C)c(O)c(C(=O)/C=C/c2ccc(Cl)cc2)c2c1[C@]1(C)C(=Cc3c(c(C)nn3-c3ccccc3)[C@H]1O)O2` showed an EC50 of 55.1 µM. For `COc1ccccc1/C=C/C(=O)c1c(O)c(C)c(OC)c2c1OC1=Cc3c(c(C)nn3-c3ccccc3)[C@@H](O)[C@@]12C`, the EC50 was 82.7 µM. With `CC(=O)C1=C(O)C=C2Oc3c4c(c(C)c(O)c3[C@@]2(C)C1=O)O/C(=C\c1ccc(Br)cc1)C4=O` the EC50 was 4.7 µM. In the case of `CC(=O)C1=C(O)C=C2Oc3c(C(C)=O)c(O)c(C)c(O)c3[C@@]2(C)C1=O` [(+)-USNIC ACID], the EC50 is reported as 51.7 µM. In the case of `COc1c(C)c(O)c2c(c1C(=O)CSc1nc3ccccc3o1)OC1=CC(O)=C(C(C)=O)C(=O)[C@]12C`, the EC50 is reported as 23.7 µM. For `COc1c(C)c(O)c(C(C)=O)c2c1[C@]1(C)C(=Cc3c(c(C)nn3-c3ccccc3)CC13CO3)O2` (single isomer, unassigned; (+)), the EC50 was 262 µM. With `COc1c(C)c(O)c(C(=O)/C=C/c2ccccc2)c2c1[C@@]1(C)C(=Cc3c(c(C)nn3-c3ccccc3)[C@@H]1O)O2` the EC50 was 60.6 µM. Work on `COc1ccccc1/C=C/C(=O)c1c(O)c(C)c(OC)c2c1OC1=Cc3c(c(C)nn3-c3ccccc3)[C@H](O)[C@]12C` yielded an EC50 of 64.9 µM. With `CC(=O)c1c(O)c(C)c(O)c2c1OC1=CC(=O)/C(=C(/C)NCC(=O)O)C(=O)[C@]12C` the EC50 was 10.7 µM. Work on `CC(=O)[C@@]12O[C@@]13OC1=Cc4c(c(C)nn4-c4ccccc4)C(=O)[C@]1(C)[C@@]3(O)C(O)=C(C)C2=O` yielded an EC50 of 13.4 µM. With `COc1ccccc1/C=C1\Oc2c(C)c(O)c3c(c2C1=O)OC1=CC(O)=C(C(C)=O)C(=O)[C@@]13C` the EC50 was 4.8 µM. For `COc1cc(/C=C/C(=O)c2c(O)c(C)c(OC)c3c2OC2=Cc4c(c(C)nn4-c4ccccc4)[C@@H](O)[C@@]23C)cc(OC)c1OC`, the EC50 was 8.2 µM. `COc1ccc2[nH]c(SCC(=O)c3c(OC)c(C)c(O)c4c3OC3=CC(O)=C(C(C)=O)C(=O)[C@@]34C)nc2c1` gave an EC50 of 24.3 µM. For `COc1c(C)c(O)c(C(=O)/C=C/c2ccccc2)c2c1[C@]1(C)C(=Cc3c(c(C)nn3-c3ccccc3)[C@H]1O)O2`, the EC50 was 32.7 µM. Work on `CC(=O)c1c(O)c(C)c(O)c2c1OC1=CC(=O)/C(=C(/C)NCCC(=O)O)C(=O)[C@]12C` yielded an EC50 of 14.5 µM. Work on `COc1c(C)c(O)c2c(c1C(=O)CSCCC(=O)O)OC1=CC(O)=C(C(C)=O)C(=O)[C@@]12C` yielded an EC50 of 161 µM. For `COc1cccc(/C=C/C(=O)c2c(O)c(C)c(OC)c3c2OC2=Cc4c(c(C)nn4-c4ccccc4)C(=O)[C@@]23C)c1OC`, the EC50 was 8.7 µM. `COc1cccc(/C=C/C(=O)c2c(O)c(C)c(OC)c3c2OC2=Cc4c(c(C)nn4-c4ccccc4)[C@@H](O)[C@@]23C)c1OC` showed an EC50 of 50.7 µM. Compound `CC(=O)c1c(O)c(C)c(O)c2c1OC1=Cc3c(c(C)nn3-c3ccccc3)C(=O)[C@]12C` has an EC50 of 56.3 µM. For `CC(=O)c1c(O)c(C)c(O)c2c1OC1=Cc3c(c(C)nn3-c3cccc(C(F)(F)F)c3)C(=O)[C@@]12C`, the EC50 was 68.4 µM. `CC(=O)C1=C(O)C=C2O[C@@]34O[C@]3(C(C)=O)C(=O)C(C)=C(O)[C@@]4(O)[C@]2(C)C1=O` gave an EC50 of 28.7 µM. For `COc1cccc(/C=C/C(=O)c2c(O)c(C)c(OC)c3c2OC2=Cc4c(c(C)nn4-c4ccccc4)[C@H](O)[C@]23C)c1OC`, the EC50 was 76.4 µM. With `CC(=O)c1c(O)c(C)c(O)c2c1OC1=CC(=O)/C(=C(/C)N[C@H](CC(=O)O)CC(C)C)C(=O)[C@]12C` the EC50 was 6.6 µM. `CC(=O)C1=C(O)C=C2Oc3c4c(c(C)c(O)c3[C@@]2(C)C1=O)OCC4=O` showed an EC50 of 64.3 µM. For `CC(=O)C1=C(O)C=C2Oc3c(C(=O)CSc4nc5ccccc5s4)c(O)c(C)c(O)c3[C@@]2(C)C1=O`, the EC50 was 29.5 µM. In the case of `COc1c(C)c(O)c2c(c1C(=O)CSC1=NCCS1)OC1=CC(O)=C(C(C)=O)C(=O)[C@@]12C`, the EC50 is reported as 14.7 µM. `CC(=O)c1c(O)c(C)c(O)c2c1OC1=CC(=O)/C(=C(/C)NCCCC(=O)O)C(=O)[C@]12C` showed an EC50 of 28 µM. In the case of `CC(=O)c1c(O)c(C)c(O)c2c1OC1=CC(=O)/C(=C(/C)NCCCC(=O)O)C(=O)[C@@]12C`, the EC50 is reported as 35 µM. `CSCC[C@H](N/C(C)=C1\C(=O)C=C2Oc3c(C(C)=O)c(O)c(C)c(O)c3[C@@]2(C)C1=O)C(=O)O` showed an EC50 of 4.2 µM. `COc1ccc(/C=C/C(=O)c2c(O)c(C)c(OC)c3c2OC2=Cc4c(c(C)nn4-c4ccccc4)[C@@H](O)[C@@]23C)c(OC)c1` gave an EC50 of 25.9 µM. Work on `COc1ccc(/C=C/C(=O)c2c(O)c(C)c(OC)c3c2OC2=Cc4c(c(C)nn4-c4ccccc4)[C@@H](O)[C@@]23C)c(OC)c1OC` yielded an EC50 of 32.8 µM. Work on `CC(=O)C1=C(O)C=C2Oc3c(C(C)=O)c(O)c(C)c(O)c3[C@]2(C)C1=O` [(-)-USNIC ACID] yielded an EC50 of 13.1 µM. For `COc1c(C)c(O)c(C(=O)/C=C/c2ccc(SC)cc2)c2c1[C@]1(C)C(=Cc3c(c(C)nn3-c3ccccc3)[C@H]1O)O2`, the EC50 was 53 µM. `COc1ccc(OC)c(/C=C/C(=O)c2c(O)c(C)c(OC)c3c2OC2=Cc4c(c(C)nn4-c4ccccc4)[C@@H](O)[C@@]23C)c1` gave an EC50 of 25.9 µM. Compound `CC(=O)c1c(O)c(C)c(O)c2c1OC1=Cc3c(c(C)nn3-c3ccccc3)[C@H](O)[C@]12C` has an EC50 of 12 µM. `CC(=O)C1=C(O)C=C2Oc3c(C(=O)CSCc4ncccc4C(=O)O)c(O)c(C)c(O)c3[C@@]2(C)C1=O` gave an EC50 of 56.3 µM. Work on `CC(=O)c1c(O)c(C)c(O)c2c1OC1=CC(=O)/C(=C(/C)N[C@@H](CC(C)C)C(=O)O)C(=O)[C@@]12C` yielded an EC50 of 6.6 µM. `CC(=O)C1=C(O)C=C2O[C@]34O[C@@]3(C(C)=O)C(=O)C(C)=C(O)[C@]4(O)[C@@]2(C)C1=O` showed an EC50 of 10.6 µM. Work on `CC(=O)C1=C(O)C=C2Oc3c(C(=O)CSCc4ccccc4)c(O)c(C)c(O)c3[C@@]2(C)C1=O` yielded an EC50 of 2.1 µM. For `CC(=O)C1=C(O)C=C2Oc3c(C(C)=O)c(OC(F)(Cl)C(F)F)c(C)c(O)c3[C@@]2(C)C1=O` (stereo not given in full), the EC50 was 7.2 µM. `CC(=O)C1=C(O)C=C2Oc3c4c(c(C)c(O)c3[C@@]2(C)C1=O)O/C(=C\c1cccnc1)C4=O` gave an EC50 of 7 µM. For `CC(=O)C1=C(O)C=C2Oc3c4c(c(C)c(O)c3[C@]2(C)C1=O)OCC4=O`, the EC50 was 64.3 µM. `CC(=O)c1c(O)c(C)c(O)c2c1OC1=Cc3c(c(C)nn3-c3ccccc3)[C@@H](O)[C@@]12C` gave an EC50 of 2.4 µM.

— ChEMBL document CHEMBL3352088, “Novel derivatives of usnic acid effectively inhibiting reproduction of influenza A virus” (Bioorg Med Chem, 2014)
